Measurements taken from ChEMBL document CHEMBL1150627, “Diterpenes from the roots of Euphorbia kansui and their in vitro effects on the cell division of Xenopus” (2002).
The source made the active and inactive calls. The rule behind the calls is not given here.

Columns and labels:
[1] = Induction of cleavage arrest in embryonic cells of Xenopus laevis stage 8 blastulae at 0.5 ug/mL after 20 hrs by animal cap assay; type: functional
Outline: (§1)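 Single inner-surface cells taken from animal caps of X. laevis stage 8 blastulae, freed in Ca/Mg-free medium (50 mM phosphate, 35 mM NaCl, 1 mM KCl, pH 7.0). Two or three cells per well in NAM/2 with 2 mg/mL γ-globulin, non-nutritive. Test concentrations 0.1, 0.5, 2, 10, 50 and 200 µg/mL. Cultured 20 h at 25 °C. Read-out: percentage of cells with cleavage arrest.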

Xenopus laevis = organism: Xenopus laevis; test: Induction of cleavage arrest in embryonic cells of Xenopus laevis stage 8 blastulae after 20 hrs by animal cap assay; type: functional, cell-based; outline: as §1

SMILES	Activity [1] [%]	Activity (Xenopus laevis)
CCCCC/C=C\C=C\C(=O)O[C@H]1C(C)=C[C@]23C(=O)[C@@H](C=C(CO)[C@@H](OC(C)=O)[C@]12O)[C@H]1[C@@H](C[C@H]3C)C1(C)C	>75	–
CCCCCCCCCC(=O)OCC1=C[C@@H]2C(=O)[C@]3(C=C(C)[C@H](O)[C@@]3(O)[C@@H]1O)[C@H](C)C[C@@H]1[C@H]2C1(C)C	>75	–
CCCCC/C=C\C=C\C(=O)O[C@H]1C(C)=C[C@]23C(=O)[C@@H](C=C(COC(C)=O)[C@@H](O)[C@]12O)[C@H]1[C@@H](C[C@H]3C)C1(C)C	>75	–
CCCCC/C=C\C=C\C(=O)O[C@H]1C(C)=C[C@]23C(=O)[C@@H](C=C(CO)[C@@H](O)[C@]12O)[C@H]1[C@@H](C[C@H]3C)C1(C)C	>75	–
C=C1[C@H](OC(=O)c2ccccc2)[C@H]2[C@@H](OC(C)=O)[C@](C)(O)[C@H](OC(C)=O)[C@]2(O)C(=O)[C@@H](C)[C@H]2O[C@@H]2C(C)(C)C(=O)[C@H](O)[C@H]1OC(=O)c1ccccc1	–	inactive
CCCCC/C=C\C=C\C(=O)OCC1=C[C@@H]2C(=O)[C@]3(C=C(C)[C@H](O)[C@@]3(O)[C@@H]1O)[C@H](C)C[C@@H]1[C@H]2C1(C)C	>75	–
CCCCC/C=C/C=C/C(=O)O[C@H]1C(C)=C[C@]23C(=O)[C@@H](C=C(COC(C)=O)[C@@H](O)[C@]12O)[C@H]1[C@@H](C[C@H]3C)C1(C)C	>75	–
CCCCC/C=C/C=C/C(=O)O[C@@H]1C(CO)=C[C@@H]2C(=O)[C@]3(C=C(C)[C@H](O)[C@@]13O)[C@H](C)C[C@@H]1[C@H]2C1(C)C	>75	–
CCCCC/C=C/C=C/C(=O)OCC1=C[C@@H]2C(=O)[C@]3(C=C(C)[C@H](O)[C@@]3(O)[C@@H]1O)[C@H](C)C[C@@H]1[C@H]2C1(C)C	>75	–
CCCCC/C=C/C=C/C(=O)O[C@H]1C(C)=C[C@]23C(=O)[C@@H](C=C(CO)[C@@H](O)[C@]12O)[C@H]1[C@@H](C[C@H]3C)C1(C)C	>75	–
C=C1[C@H](OC(C)=O)[C@@H](OC(=O)c2ccccc2)[C@@H](OC(C)=O)C(C)(C)[C@H]2O[C@](O)([C@H](C)C2=O)[C@@]2(OC(C)=O)C[C@H](C)[C@H](OC(C)=O)[C@@H]2[C@H]1OC(C)=O	–	inactive
